Screening data deposited in PubChem BioAssay by several laboratories.
Compounds with a hit are over-represented: about 2.2% of the library has one in this group of screens.
EBI2 block = EBI2 receptor antagonists, beta-arrestin recruitment, primary screen, cell-based, luminescence, 7a,25-OHC stimulation, uHTS | 7a,25-OHC stimulated | inhibition, % at 5 µM | 360,000 tested, 0.81% active; in the data active = inhibition above about 38%;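 also: enzyme fragment complementation signal reports receptor beta-arrestin coupling in cells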
CCR6 antagonist = CCR6 receptor antagonists, primary screen, cell-based, CHO-K1, luminescence, beta-arrestin, uHTS. C-C chemokine receptor type 6 (Homo sapiens), P51684. CHO-K1 CCR6 PathHunter beta-arrestin, CCL20-stimulated. inhibition, % at 20 µM. 340,000 tested, 0.49% active. AID 493098, 2011;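 active = compounds whose inhibition of the agonist-driven luminescence signal at 20 µM reaches about 50%, limit read from the data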;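 also: cells stimulated with CCL20 at 14 nM final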
HTR2A ag = mouse Htr2a agonists via beta-arrestin recruitment, primary screen, cell-based, luminescence. 5-hydroxytryptamine receptor 2A (Mus musculus), P35363. CHO-K1 mHTR2A beta-arrestin complementation; percent of 30 µM serotonin response. activation, % at 7.6 µM. 360,000 tested, 0.66% active;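 active = activation above a run cutoff, the mean activation of all tested compounds plus 3 SD, cut at about 14% in these data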
CXCR6 inh = CXCR6 receptor inhibitors, primary screen, cell-based, beta-arrestin, luminescence, CHO-K1 PathHunter, 1536-well; C-X-C chemokine receptor type 6 (Homo sapiens), O00574; AID 602244, 2012; inhibition, % at 20 µM; 360,000 tested, 0.36% active; in the data active = inhibition above about 34%, passing the limit was not always enough;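 also: antagonist mode with CXCL16 agonist at 10 nM final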
APJ antagonist = antagonists of human apelin receptor APJ, primary screen, CHO-K1 cells, beta-arrestin complementation, luminescence; P35414; inhibition, % at 20 µM; 330,000 tested, 0.32% active; AID 2521, 2010;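 active = inhibition above about 40% at 20 µM, limit read from the data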;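 also: cells challenged with 10 nM apelin-13 agonist together with compound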
Target sequence (P35414 whole entry, looked up): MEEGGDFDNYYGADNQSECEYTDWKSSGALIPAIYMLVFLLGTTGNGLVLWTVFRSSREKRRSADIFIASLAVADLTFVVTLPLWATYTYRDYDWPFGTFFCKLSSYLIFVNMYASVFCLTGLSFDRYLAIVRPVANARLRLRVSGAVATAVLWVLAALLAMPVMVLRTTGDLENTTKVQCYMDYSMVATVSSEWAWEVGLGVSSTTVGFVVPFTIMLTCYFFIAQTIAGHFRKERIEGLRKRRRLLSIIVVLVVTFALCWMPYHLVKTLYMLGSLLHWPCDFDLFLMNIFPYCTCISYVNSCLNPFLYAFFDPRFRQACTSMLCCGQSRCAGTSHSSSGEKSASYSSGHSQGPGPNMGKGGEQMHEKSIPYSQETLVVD
APJ agonist = agonists of human apelin receptor APJ, primary screen, CHO-K1 cells, PathHunter beta-arrestin, luminescence; P35414; 0% DMSO wells, 100% apelin; activation, % at 20 µM; 330,000 tested, 0.11% active; AID 2520, 2010;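 active = activation more than six SD over the plate average, tested at 20 µM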
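Test system – PathHunter CHO-K1 APJ (AGTRL-1) beta-arrestin reporter cells · Input – 1000 cells/well · Compound – single test compound dose, 20 µM final, 1% DMSO · Times – compound stimulation 90 min at 25 °C, detection 60 min · Technique – beta-gal luminescence · Read-out basis – APJ–arrestin association signal · Control set – negative DMSO alone, positive Apelin-13 at 10 nM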
MOR ag counter = OPRM1 agonists via beta-arrestin recruitment, confirmation, counter-screen for mouse HTR2A agonist project, cell-based, luminescence, single concentration; shares compounds with HTR2A ag; 2,300 tested, 5.3% active; AID 624380, 2012; activation, % at 9.3 µM; U2OS OPRM1 beta-arrestin PathHunter; DMSO 0%, DAMGO 9.3 µM 100%;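 active = mean activation above the mean of DMSO-only wells plus 3 SD, cut at about 0.5% in these data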
m5-HT2A ag conf = mouse HTR2A agonists, beta-arrestin recruitment, confirmation, cell-based, luminescence, CHO-K1 PathHunter, triplicate | activation, % at 7.6 µM | DMSO 0%, 30 µM serotonin 100% | shares compounds with HTR2A ag | 2,300 tested, 19% active;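 active = mean activation across triplicates above the hit threshold derived in the original primary screen, cut at about 15% in these data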
Numbers stand for hits; – = inactive; · = no result shown.

SMILES	EBI2 block	CCR6 antagonist	HTR2A ag	CXCR6 inh	APJ antagonist	APJ agonist	MOR ag counter	m5-HT2A ag conf
c1cnc(N2CCN(Cc3ccc4c(c3)OCO4)CC2)nc1	–	–	41.7	–	–	–	–	169.0
COc1ccc(OCCN2CCC(C(=O)NC(c3ccccn3)c3ccccc3OC)CC2)cc1 (stereo not given)	–	·	–	–	·	·	·	·
Cc1ccc2[nH]c(O)c(N=Nc3ccccc3[N+](=O)[O-])c2c1	–	–	–	–	·	·	·	·
COc1ccc(Cl)cc1CC1(C)C(=O)Nc2ccc(-c3ccccc3OC)cc21 (stereo not given)	–	·	21.1	–	·	·	–	17.3
C=CCn1c(=N)n(CC(O)c2ccco2)c2ccccc21 (stereo not given)	–	–	14.7	–	–	–	–	–
CCOC(=O)C1=C(C)N(C)C(=O)NC1c1c(C)nn(-c2ccc(C)cc2)c1Cl (stereo not given)	–	–	–	–	–	–	·	·
COc1ccc(NC(=O)CSc2nc3ccccc3c(=O)n2CCCN2CCOCC2)c(OC)c1	–	–	38.9	–	–	–	–	–
O=C(/C=C/c1ccccc1O)c1ccco1	–	–	–	–	–	–	·	·
CCCCOc1ccc(C(=O)N2CCN(c3ccc(N4CCOCC4)nn3)CC2)cc1	–	–	–	–	–	–	·	·
N#Cc1ccc(Nc2nc(-c3ccccc3)cs2)cc1	–	·	–	–	·	·	·	·
Cc1c(C(=O)N2CCN(Cc3ccc4c(c3)OCO4)CC2)sc2ncnc(N3CCN(c4ccccc4F)CC3)c12	–	–	25.3	–	–	–	–	36.1
Cc1c(C(=O)NCc2ccccn2)sc(=O)n1Cc1ccc(-c2ccccc2)cc1	–	·	24.7	–	·	·	–	–
CC(C)c1cccc(-c2csc(C(C)(O)c3cccc(F)c3)n2)c1 (stereo not given)	–	·	–	–	·	·	·	·
CC1COC(c2cccn2Cc2ccccc2Cl)=N1 (stereo not given)	–	–	24.3	–	–	–	–	–
COc1ccc(-c2csc(NC(=S)NC(=O)c3ccccc3)n2)cc1Br	–	–	–	–	–	–	·	·
CC(=O)Nc1ccc(NC(=O)c2cc(-n3cnnc3)ccc2Cl)cc1	–	–	16	–	–	–	–	–
FC(F)(F)c1cccc(NC(=S)NNC(=S)Nc2ccc(Cl)cc2)c1	·	·	·	·	–	–	·	·
O=C(NS(=O)(=O)c1ccc(Cl)cc1)c1ccccc1	–	–	14.7	–	–	–	–	–
COCCCn1cc(CN(C)C2CN(Cc3cn(CCCOC)nn3)S(=O)(=O)C2)nn1 (stereo not given)	–	·	–	–	·	·	·	·
COc1ccc(OC)c(S(=O)(=O)N/N=C\c2ccc3c(c2)OCO3)c1	–	–	16.7	–	–	–	–	–
O=C(Nc1ccccc1O)c1c(O)c2c([nH]c1=O)CCCC2	–	–	15.0	–	–	–	0.8	–
CCCCOc1ccc(C(=O)NCC(=O)NC2CCC(C)CC2)cc1 (stereo not given)	–	–	18.4	–	–	–	–	–
COc1ccc(CCN2C(=O)COc3ccccc3C2C(=O)NC(C)(C)C)cc1OC (stereo not given)	–	·	–	–	·	·	·	·
COc1ccccc1CNS(=O)(=O)c1c(C)nc2scc(C)n2c1=O	–	–	15	–	–	–	–	–
Cc1ccccc1C(=O)N1CCC(C(=O)Nc2ccc(S(=O)(=O)N3C(C)CCCC3C)cc2)CC1 (stereo not given)	–	–	–	–	·	·	·	·
